Test results taken from the RNAGym collection of RNA variant scans (doi:10.1002/anie.201605470).

B1: Osa-1-4 twister ribozyme (parent)
chain: CCGCCUAACACUGCCAAUGCCGGUCCCAAGCCCGGAUAAAAGUGGAGGGGGCGG

Variants of: B1
Assay: self-cleavage, relative activity (ratio to wild type); higher = more cleavage; co-transcriptional
Outline: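 A DNA template encoding a 54-nucleotide twister ribozyme from Oryza sativa was made so that each of the 48 positions downstream of the cleavage site carried 97 % wild-type base and 1 % of each other base. Transcription in vitro ran for 2 h at 37 °C, during which the ribozyme could cleave itself. Reverse transcription used a template-switching oligonucleotide, and the products were PCR-amplified and deep-sequenced. Each read was scored as cleaved or uncleaved by whether upstream sequence was present, and relative activity is the fraction cleaved normalised to wild type.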

Variant	self-cleavage
CCGCCUAACACUGCCAGUGCCCGUCCCAAGCCCGGAUAAAAGUGGAGGGGGCGG [A17G G22C]	0.15
CCGCCUAACACUGCCAGUGCCUGUCCCAAGCCCGGAUAAAAGUGGAGGGGGCGG [A17G G22U]	0.79
CCGCCUAACACUGCCAGUGCCAGUCCCAAGCCCGGAUAAAAGUGGAGGGGGCGG [A17G G22A]	0.97
CCGCCUAACACUGCCAGUGCCGGUCCCAAGCCCGGAUAAAAGUGUAGGGGGCGG [A17G G45U]	0.17
CCGCCUAACACUGCCAGUGCCGGUCCCAAGCCCGGAUAAAAGUGCAGGGGGCGG [A17G G45C]	0.07
CCGCCUAACACUGCCAGUGCCGGUCCCAAGCCCGGAUAAAAGUGAAGGGGGCGG [A17G G45A]	0.43
CCGCCUAACACUGCCAGUGCCGGUCCCAAGCCCGGAUAAAAGUGGAGGGGGCAG [A17G G53A]	0.85
CCGCCUAACACUGCCAGUGCCGGUCCCAAGCCCGGAUAAAAGUGGAGGGGGCCG [A17G G53C]	0.12
CCGCCUAACACUGCCAGUGCCGGUCCCAAGCCCGGAUAAAAGUGGAGGGGGCUG [A17G G53U]	0.54
CCGCCUAACACUGCCAGUGCCGGUCCCAAGCCCGGAGAAAAGUGGAGGGGGCGG [A17G U37G]	1.01
CCGCCUAACACUGCCAGUGCCGGUCCCAAGCCCGGAAAAAAGUGGAGGGGGCGG [A17G U37A]	0.63
CCGCCUAACACUGCCAGUGCCGGUCCCAAGCCCGGACAAAAGUGGAGGGGGCGG [A17G U37C]	1.02
CCGCCUAACACUGCCAGUGCCGGUCCCAACCCCGGAUAAAAGUGGAGGGGGCGG [A17G G30C]	0.06
CCGCCUAACACUGCCAGUGCCGGUCCCAAACCCGGAUAAAAGUGGAGGGGGCGG [A17G G30A]	0.05
CCGCCUAACACUGCCAGUGCCGGUCCCAAUCCCGGAUAAAAGUGGAGGGGGCGG [A17G G30U]	0.05
CCGCCUAACACUGCCAGUGCCGGUCCCAAGCUCGGAUAAAAGUGGAGGGGGCGG [A17G C32U]	0.19
CCGCCUAACACUGCCAUUGCCGGUCCCAAGCCCGGAUGAAAGUGGAGGGGGCGG [A17U A38G]	1.02
CCGCCUAACACUGCCAUUGCCGGUCCCAAGCCCGGAUUAAAGUGGAGGGGGCGG [A17U A38U]	1.02
CCGCCUAACACUGCCAUUGCCGGUCCCAAGCCCGGAUCAAAGUGGAGGGGGCGG [A17U A38C]	0.98
CCGCCUAACACUGCCAGUGCCGAUCCCAAGCCCGGAUAAAAGUGGAGGGGGCGG [A17G G23A]	0.43
CCGCCUAACACUGCCAGUGCCGUUCCCAAGCCCGGAUAAAAGUGGAGGGGGCGG [A17G G23U]	0.08
CCGCCUAACACUGCCAGUGCCGCUCCCAAGCCCGGAUAAAAGUGGAGGGGGCGG [A17G G23C]	0.08
CCGCCUAACACUGCCAGUGCCGGUCCCAAGCCCGGAUAAAACUGGAGGGGGCGG [A17G G42C]	0.08
CCGCCUAACACUGCCAGUGCCGGUCCCAAGCCCGGAUAAAAUUGGAGGGGGCGG [A17G G42U]	0.21
CCGCCUAACACUGCCAGUGCCGGUCCCAAGCCCGGAUAAAAAUGGAGGGGGCGG [A17G G42A]	0.58

Variant	self-cleavage
CCGCCUAACACUGCCAUUGCCGGUCCCAAGCCCGGAUAAGAGUGGAGGGGGCGG [A17U A40G]	0.93
CCGCCUAACACUGCCAUUGCCGGUCCCAAGCCCGGAUAACAGUGGAGGGGGCGG [A17U A40C]	0.09
CCGCCUAACACUACCAGUGCCGGUCCCAAGCCCGGAUAAAAGUGGAGGGGGCGG [A17G G13A]	0.23
CCGCCUAACACUUCCAGUGCCGGUCCCAAGCCCGGAUAAAAGUGGAGGGGGCGG [A17G G13U]	0.04
CCGCCUAACACUCCCAGUGCCGGUCCCAAGCCCGGAUAAAAGUGGAGGGGGCGG [A17G G13C]	0.03
CCGCCUAACACUGCCAGUGCCGGUCCCAAGCCCGGAUAAAAGUGGAGGGGGCGU [A17G G54U]	0.91
CCGCCUAACACUGCCAGUGCCGGUCCCAAGCCCGGAUAAAAGUGGAGGGGGCGC [A17G G54C]	0.92
CCGCCUAACACUGCCAGUGCCGGUCCCAAGCCCGGAUAAAAGUGGAGGGGGCGA [A17G G54A]	0.9
CCGCCUAACACUGCCAUUGCCGGUCCCAUGCCCGGAUAAAAGUGGAGGGGGCGG [A17U A29U]	0.19
CCGCCUAACACUGCCAUUGCCGGUCCCAGGCCCGGAUAAAAGUGGAGGGGGCGG [A17U A29G]	0.35
CCGCCUAACACUGCCAUUGCCGGUCCCACGCCCGGAUAAAAGUGGAGGGGGCGG [A17U A29C]	0.05
CCGCCUAACACUGCCAGUGCCGGUCCCAAGCCCGGAUAAAAGCGGAGGGGGCGG [A17G U43C]	0.72
CCGCCUAACACUGCCAGUGCCGGUCCCAAGCCCGGAUAAAAGGGGAGGGGGCGG [A17G U43G]	0.51
CCGCCUAACACUGCCAGUGCCGGUCCCAAGCCCGGAUAAAAGAGGAGGGGGCGG [A17G U43A]	0.81
CCGCCUAACACUGCCAGUGCCGGUCCCAAGCCCGGAUAAAAGUUGAGGGGGCGG [A17G G44U]	0.74
CCGCCUAACACUGCCAGUGCCGGUCCCAAGCCCGGAUAAAAGUAGAGGGGGCGG [A17G G44A]	0.88
CCGCCUAACACUGCCAGUGCCGGUCCCAAGCCCGGAUAAAAGUCGAGGGGGCGG [A17G G44C]	0.88
CCGCCUAACACUGCCAUUGCCGGUCCCAAGCCCGGAUACAAGUGGAGGGGGCGG [A17U A39C]	0.98
CCGCCUAACACUGCCAUUGCCGGUCCCAAGCCCGGAUAUAAGUGGAGGGGGCGG [A17U A39U]	1.03
CCGCCUAACACUGCCAUUGCCGGUCCCAAGCCCGGAUAGAAGUGGAGGGGGCGG [A17U A39G]	1.03
CCGCCUAACACUGCCAUUGCCGGUCCCCAGCCCGGAUAAAAGUGGAGGGGGCGG [A17U A28C]	0.94
CCGCCUAACACUGCCAUUGCCGGUCCCGAGCCCGGAUAAAAGUGGAGGGGGCGG [A17U A28G]	0.37
CCGCCUAACACUGCCAUUGCCGGUCCCUAGCCCGGAUAAAAGUGGAGGGGGCGG [A17U A28U]	0.97
CCGCCUAACACUGCCAGUGCCGGUCCCAAGCCCGGAUAAAAGUGGAGGGAGCGG [A17G G50A]	0.51
CCGCCUAACACUGCCAGUGCCGGUCCCAAGCCCGGAUAAAAGUGGAGGGUGCGG [A17G G50U]	0.99

Variant	self-cleavage
CCGCCUAACACUGCCAGUGCCGGUCCCAAGCCCGGAUAAAAGUGGAGGGCGCGG [A17G G50C]	0.91
CCGCCUAACACUGCCAGUGCCGGUCCCAAGCCCGGAUAAAAGUGGAGGGGGUGG [A17G C52U]	1.01
CCGCCUAACACUGCCAGUGCCGGUCCCAAGCCCGGAUAAAAGUGGAGGGGGGGG [A17G C52G]	0.9
CCGCCUAACACUGCCAGUGCCGGUCCCAAGCCCGGAUAAAAGUGGAGGGGGAGG [A17G C52A]	0.95
CCGCCUGACACUGCCAUUGCCGGUCCCAAGCCCGGAUAAAAGUGGAGGGGGCGG [A17U A7G]	0.43
CCGCCUUACACUGCCAUUGCCGGUCCCAAGCCCGGAUAAAAGUGGAGGGGGCGG [A17U A7U]	0.09
CCGCCUCACACUGCCAUUGCCGGUCCCAAGCCCGGAUAAAAGUGGAGGGGGCGG [A17U A7C]	0.05
CCGCCUAACACUGCCAGUGCCGGUCCCAAGCCCGGAUAAAAGUGGAGGGGUCGG [A17G G51U]	0.3
CCGCCUAACACUGCCAGUGCCGGUCCCAAGCCCGGAUAAAAGUGGAGGGGCCGG [A17G G51C]	0.14
CCGCCUAACACUGCCAGUGCCGGUCCCAAGCCCGGAUAAAAGUGGAGGGGACGG [A17G G51A]	0.44
CCGCCUAACACAGCCAGUGCCGGUCCCAAGCCCGGAUAAAAGUGGAGGGGGCGG [A17G U12A]	0.86
CCGCCUAACACGGCCAGUGCCGGUCCCAAGCCCGGAUAAAAGUGGAGGGGGCGG [A17G U12G]	0.39
CCGCCUAACACCGCCAGUGCCGGUCCCAAGCCCGGAUAAAAGUGGAGGGGGCGG [A17G U12C]	0.56
CCGCCUAACACUGCCAGUGCCGGUCCCAAGCCCGGAUAAAAGUGGAUGGGGCGG [A17G G47U]	0.43
CCGCCUAACACUGCCAGUGCCGGUCCCAAGCCCGGAUAAAAGUGGAAGGGGCGG [A17G G47A]	0.46
CCGCCUAACACUGCCAGUGCCGGUCCCAAGCCCGGAUAAAAGUGGACGGGGCGG [A17G G47C]	0.17
CCGCCUAACACUGCCAGUGCCGGUCCCAAGCCCGGAUAAAAGUGGAGUGGGCGG [A17G G48U]	0.12
CCGCCUAACACUGCCAGUGCCGGUCCCAAGCCCGGAUAAAAGUGGAGAGGGCGG [A17G G48A]	0.15
CCGCCUAACACUGCCAGUGCCGGUCCCAAGCCCGGAUAAAAGUGGAGCGGGCGG [A17G G48C]	0.13
CCGCCUAACACUGCCAGUACCGGUCCCAAGCCCGGAUAAAAGUGGAGGGGGCGG [A17G G19A]	0.95
CCGCCUAACACUGCCAGUUCCGGUCCCAAGCCCGGAUAAAAGUGGAGGGGGCGG [A17G G19U]	0.52
CCGCCUAACACUGCCAGUCCCGGUCCCAAGCCCGGAUAAAAGUGGAGGGGGCGG [A17G G19C]	0.29
CCGCCUAACACUGCCAUUGCCGGUCCCAAGCCCGGCUAAAAGUGGAGGGGGCGG [A17U A36C]	0.79
CCGCCUAACACUGCCAUUGCCGGUCCCAAGCCCGGGUAAAAGUGGAGGGGGCGG [A17U A36G]	1.05
CCGCCUAACACUGCCAUUGCCGGUCCCAAGCCCGGUUAAAAGUGGAGGGGGCGG [A17U A36U]	1.04

Variant	self-cleavage
CCGCCUAUCACUGCCAUUGCCGGUCCCAAGCCCGGAUAAAAGUGGAGGGGGCGG [A17U A8U]	0.42
CCGCCUAGCACUGCCAUUGCCGGUCCCAAGCCCGGAUAAAAGUGGAGGGGGCGG [A17U A8G]	0.62
CCGCCUACCACUGCCAUUGCCGGUCCCAAGCCCGGAUAAAAGUGGAGGGGGCGG [A17U A8C]	0.11
CCGCCUAACACUGCCAGUGCCGGUCCCAAGCCCUGAUAAAAGUGGAGGGGGCGG [A17G G34U]	0.57
CCGCCUAACACUGCCAGUGCCGGUCCCAAGCCCCGAUAAAAGUGGAGGGGGCGG [A17G G34C]	0.41
CCGCCUAACACUGCCAGUGCCGGUCCCAAGCCCAGAUAAAAGUGGAGGGGGCGG [A17G G34A]	0.73
CCGCCUAACACUGCCAGUGCCGGUCCCAAGCCUGGAUAAAAGUGGAGGGGGCGG [A17G C33U]	0.19
CCGCCUAACACUGCCAGUGCCGGUCCCAAGCCAGGAUAAAAGUGGAGGGGGCGG [A17G C33A]	0.18
CCGCCUAACACUGCCAGUGCCGGUCCCAAGCCGGGAUAAAAGUGGAGGGGGCGG [A17G C33G]	0.07
CCGCCUAACACUGCCAGUGCCGGUCCCAAGCCCGGAUAAAAGUGGAGGUGGCGG [A17G G49U]	0.25
CCGCCUAACACUGCCAGUGCCGGUCCCAAGCCCGGAUAAAAGUGGAGGAGGCGG [A17G G49A]	0.26
CCGCCUAACACUGCCAGUGCCGGUCCCAAGCCCGGAUAAAAGUGGAGGCGGCGG [A17G G49C]	0.08
CCGCCUAACACUGCCAGAGCCGGUCCCAAGCCCGGAUAAAAGUGGAGGGGGCGG [A17G U18A]	0.94
CCGCCUAACACUGCCAGCGCCGGUCCCAAGCCCGGAUAAAAGUGGAGGGGGCGG [A17G U18C]	0.52
CCGCCUAACACUGCCAGGGCCGGUCCCAAGCCCGGAUAAAAGUGGAGGGGGCGG [A17G U18G]	0.85
CCGCCUAACACUGCCAUUGCCGGUCCCAAGCCCGGAUAAAAGUGGAGGGGGCGG [A17U]	1.03
CCGCCUAACACUGCCAGUGCCGGGCCCAAGCCCGGAUAAAAGUGGAGGGGGCGG [A17G U24G]	0.03
CCGCCUAACACUGCCAGUGCCGGACCCAAGCCCGGAUAAAAGUGGAGGGGGCGG [A17G U24A]	0.43
CCGCCUAACACUGCCAGUGCCGGCCCCAAGCCCGGAUAAAAGUGGAGGGGGCGG [A17G U24C]	0.36
CCGCCUAACACUGCCAGUGCCGGUCCCAAGCCCGCAUAAAAGUGGAGGGGGCGG [A17G G35C]	0.66
CCGCCUAACACUGCCAGUGCCGGUCCCAAGCCCGUAUAAAAGUGGAGGGGGCGG [A17G G35U]	0.77
CCGCCUAACACUGCCAGUGCCGGUCCCAAGCCCGAAUAAAAGUGGAGGGGGCGG [A17G G35A]	0.79
